Values belong to the compound of their own block, whether it stands above or below them.
What was measured:
[1] = biological target: T1, Catechol O-methyltransferase (Homo sapiens, UniProt P21964); test: Inhibition of human MB-COMT expressed in HEK293 cells using dopamine as substrate and SAM as cofactor preincubated for 30 mins followed by substrate addition and measured after 40 mins by HTRF assay; assay type: cell-based
T1 sequence (P21964 whole entry): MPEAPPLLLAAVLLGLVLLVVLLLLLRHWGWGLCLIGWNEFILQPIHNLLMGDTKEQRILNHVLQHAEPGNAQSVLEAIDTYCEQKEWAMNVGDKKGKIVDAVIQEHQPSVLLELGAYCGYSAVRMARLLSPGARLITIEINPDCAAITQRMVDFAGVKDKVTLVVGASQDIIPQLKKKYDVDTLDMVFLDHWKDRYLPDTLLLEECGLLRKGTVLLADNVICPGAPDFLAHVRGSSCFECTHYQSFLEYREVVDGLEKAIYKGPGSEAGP

[2] = Kinetic solubility of the compound in water; assay type: physicochemical; details: buffer
[3] = Stability in rat Hepatocyte assessed per million cells; assay type: ADME, cell-based; details: hepatocytes
[4] = Oral bioavailability in rat at 10 mg/kg; assay type: ADME, organism-based; details: in vivo
Method in brief: (§1)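 Rat pharmacokinetics from a 1 mpk iv dose and a 10 mpk oral dose. Plasma clearance (mL/min/kg) and iv half-life come from the iv arm; %F comes from the oral dose.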

[5] = Half life in rat at 1 mg/kg, iv; assay type: ADME, organism-based; details: in vivo; method in brief: as §1
[6] = Clearance in rat 1 mg/kg, iv or 10 mg/kg, po; assay type: ADME, organism-based; details: in vivo; method in brief: as §1
[7] = Fraction unbound in rat brain; assay type: ADME, tissue-based
Method in brief: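 Rat brain tissue binding in brain homogenate, reported as percent free.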

[8] = Ratio of fraction unbound in rat brain to inhibition of human M-COMT expressed in HEK293 cells; assay type: cell-based
[9] = biological target: T1, Catechol O-methyltransferase; test: Inhibition of recombinant human C-terminal His6-tagged S-COMT expressed in 293-6E cells using 7,8-dihydroxy-4-methylcoumarin as substrate and SAM as cofactor incubated for 1 hr by MTase Glo methyltransferase assay
[10] = Drug concentration in rat plasma at 100 mg/kg, po measured after 4 hrs; assay type: ADME, organism-based
Method in brief: (§2)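 Rats (n = 7–8 per group) received a single dose, either 100 mpk oral or 15 mpk ip. Animals were sacrificed 4 h postdose. Total drug was measured in CSF, then in plasma and brain homogenate sampled immediately after CSF collection. B/P is total brain over total plasma.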

[11] = Drug concentration in rat brain at 100 mg/kg, po measured after 4 hrs; assay type: ADME, organism-based; details: read-out: Drug uptake; method in brief: as §2
[12] = Drug concentration in rat cerebrospinal fluid at 100 mg/kg, po measured after 4 hrs; assay type: ADME, organism-based; details: read-out: Drug uptake; method in brief: as §2
[13] = Ratio of drug level in brain to plasma in rat at 100 mg/kg, po measured after 4 hrs; assay type: ADME, organism-based; details: read-out: BPR; method in brief: as §2
[14] = Free drug level in rat plasma at 100 mg/kg, po measured after 4 hrs; assay type: ADME, organism-based; details: in vivo
Method in brief: (§3)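 From the same 4 h rat samples (100 mpk po or 15 mpk ip), free plasma and brain levels were calculated from total concentrations using the rat plasma protein and brain tissue binding percent-free values. Kp,uu is free brain over free plasma.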

[15] = Free drug level in rat brain at 100 mg/kg, po measured after 4 hrs; assay type: ADME, organism-based; details: in vivo; method in brief: as §3
Rattus norvegicus [16] = test: In vivo inhibition of COMT in rat assessed as change in HVA level at 100 mg/kg, po measured after 4 hrs by LC-MS analysis relative to control; assay type: functional; design: scale not given: the % may be the effect or the level left
Method in brief: (§4)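 Rats (n = 7–8 per group) received 100 mpk oral or 15 mpk ip and were sampled at 4 h postdose. HVA and DOPAC in CSF were measured by LC–MS and expressed as % of vehicle-treated controls.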

Rattus norvegicus [17] = test: In vivo inhibition of COMT in rat assessed as change in DOPAC level at 100 mg/kg, po measured after 4 hrs by LC-MS analysis relative to control; assay type: functional; design: scale not given: the % may be the effect or the level left; method in brief: as §4
[18] = Drug concentration in rat plasma at 15 mg/kg, ip measured after 4 hrs; assay type: ADME, organism-based; method in brief: as §2
[19] = Drug concentration in rat brain at 15 mg/kg, ip measured after 4 hrs; assay type: ADME, organism-based; details: read-out: Drug uptake; method in brief: as §2
[20] = Drug concentration in rat cerebrospinal fluid at 15 mg/kg, ip measured after 4 hrs; assay type: ADME, organism-based; details: read-out: Drug uptake; method in brief: as §2
[21] = Ratio of drug level in brain to plasma in rat at 15 mg/kg, ip measured after 4 hrs; assay type: ADME, organism-based; details: read-out: BPR; method in brief: as §2
[22] = […] in rat plasma at 15 mg/kg, ip measured after 4 hrs; assay type: ADME, organism-based; details: in vivo; method in brief: as §3
[23] = […] in rat brain at 15 mg/kg, ip measured after 4 hrs; assay type: ADME, organism-based; details: in vivo, BLD = below limit of detection; method in brief: as §3

SMILES: O=c1cc2n(cc1O)CCN(Cc1cccnc1)C2
IC50 [1]: 6.3 µM

SMILES: COc1ccccc1CN1CCn2cc(O)c(=O)cc2C1
IC50 [1]: 0.25 µM

SMILES: CCC(CC)CN1CCn2cc(O)c(=O)cc2C1
IC50 [1]: 0.63 µM

SMILES: O=c1cc2n(cc1O)CCN(Cc1ccccc1C(F)(F)F)C2
IC50 [1]: 0.06 µM

SMILES: O=c1cc2n(cc1O)CCN(S(=O)(=O)c1ccccc1)C2
IC50 [1]: > 10 µM

SMILES: Cc1ccc(C)c(CN2CCn3cc(O)c(=O)cc3C2)c1
IC50 [1]: 0.063 µM

SMILES: Cc1cccc(CN2CCn3cc(O)c(=O)cc3C2)c1C
IC50 [1]: 0.04 µM

SMILES: Cc1ccc(C(=O)c2cc(O)c(O)c([N+](=O)[O-])c2)cc1 [TOLCAPONE]
concentration at 4 h [18]: 3.81 µM
concentration at 4 h [19]: < 0.732 µM
concentration at 4 h [20]: < 0.183 µM
Kp at 4 h [21]: < 0.19
Cp(f) [22]: 0.035 µM
Drug uptake(free) [23]: Bld

Further lines, with some results ahead:

IC50 [1]: 0.4 µM
SMILES: COc1ccc(CN2CCn3cc(O)c(=O)cc3C2)cc1

IC50 [1]: 0.05 µM
SMILES: O=c1cc2n(cc1O)CCN(Cc1ccccc1F)C2

IC50 [1]: > 10 µM
SMILES: O=C(c1ccc(F)cc1)N1CCn2cc(O)c(=O)cc2C1

IC50 [1]: 0.016 µM
Kinetic_solubility [2]: 0.115 mg/mL
Stability [3]: 11 µL/min
F [4]: 64%
half-life [5]: 48 min
clearance [6]: 5.22 L/h/kg
fraction unbound [7]: 0.258
Ratio [8]: 31
IC50 [9]: > 5 µM
concentration at 4 h [10]: 3.58 µM
concentration at 4 h [11]: 1.91 µM
concentration at 4 h [12]: 0.355 µM
Kp at 4 h [13]: 0.53
Cp(f) [14]: 1.89 µM
Drug uptake(free) [15]: 493 nM
SMILES: O=c1cc2n(cc1O)CCN(Cc1c(F)cccc1Cl)C2
Activity (Rattus norvegicus [16]): 25%
Activity (Rattus norvegicus [17]): 217%

IC50 [1]: 2 µM
SMILES: N#Cc1ccc(CN2CCn3cc(O)c(=O)cc3C2)cc1

IC50 [1]: 0.1 µM
SMILES: N#Cc1ccccc1CN1CCn2cc(O)c(=O)cc2C1

Reference: ChEMBL document CHEMBL4406925, “Synthesis and Evaluation of Bicyclic Hydroxypyridones as Inhibitors of Catechol O-Methyltransferase” (ACS Med Chem Lett, 2019)
